PMC3077804 (ACS Chemical Biology, 2010)

Molecular target: T1, AarA (Providencia stuartii, UniProt P46116)
T1 sequence (P46116 1-281): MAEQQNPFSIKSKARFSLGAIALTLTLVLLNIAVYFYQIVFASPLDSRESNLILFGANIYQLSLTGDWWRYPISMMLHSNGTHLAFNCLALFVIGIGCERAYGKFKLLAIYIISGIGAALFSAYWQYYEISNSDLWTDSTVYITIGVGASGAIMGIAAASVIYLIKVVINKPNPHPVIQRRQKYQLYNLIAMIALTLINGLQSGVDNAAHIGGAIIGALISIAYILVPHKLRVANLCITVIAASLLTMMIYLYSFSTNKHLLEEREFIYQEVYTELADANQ
Test: In vitro fluorescent assay
Assay type: biochemical
Settings: SAR
Method in brief: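 Fluorogenic KSp21 peptide (600 nM) cleaved at 24−25 °C by 100 nM AarA or 37 nM chymotrypsin. Buffer: 25 mM Hepes pH 7.4, 5 mM EDTA, 5% glycerol, 0.5% DDM and 20% DMSO (final). Compound was preincubated with enzyme for 30 min at 25 °C, and the reaction was started with peptide. Stopped after 50−60 min, still in the linear phase, with 1 M phosphoric acid pH 1.5; fluorescence read.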

Row | SMILES | inhibitory activity against AarA in the fluorescent assay (in words)
1 | Cc1ccc(S(=O)(=O)NC(CCCCN)C(=O)CCl)cc1 (centres unmarked) [TLCK] | inactive
2 | Cc1ccc(S(=O)(=O)N[C@@H](Cc2ccccc2)C(=O)CCl)cc1 [TPCK] | inactive
